Experiment [1] concerns HCT-116. The experiment can be described thus: Cytotoxicity against human HCT116 cells assessed as reduction in cell viability after 72 hrs by MTS assay. In kind it is functional, cell-based. The conditions noted are these: HCT-116, 72 h. The gist of the method:
(§1)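 Cells kept in DMEM with 10% FBS at 37 °C, 5% CO2. Proliferation read by MTS (CellTiter 96 AQueous One) 72 h after exposure across a concentration range. IC50 is the concentration giving 50% proliferation inhibition. Triplicate wells, three independent experiments, mean ± SD.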

Experiment [2] has as its system MCF7. The experiment can be described thus: Cytotoxicity against human MCF7 cells assessed as reduction in cell viability after 72 hrs by MTS assay. In kind it is functional, cell-based. The following applies: MCF7, 72 h. The gist of the method: as §1
(In general: Tetrazolium assays rely on reduction of a dye to a coloured formazan, in cell work by metabolically active cells.)

Experiment [3] deals with HCT-116. The experiment can be described thus: Cytotoxicity against human HCT116 cells assessed as reduction in cell viability at 20 uM after 72 hrs by MTS assay relative to control. It counts as functional. The gist of the method: (§2)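 Cells grown in DMEM with 10% FBS at 37 °C, 5% CO2, exposed to 20 μM for 72 h. Proliferation read by MTS and inhibition expressed relative to vehicle. ≥50% inhibition counted as active. Triplicate wells, three independent experiments.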

Experiment [4] relates to MCF7. The experiment can be described thus: Cytotoxicity against human MCF7 cells assessed as reduction in cell viability at 20 uM after 72 hrs by MTS assay relative to control. In kind it is functional. The gist of the method:
as §2

Experiment [5] has as its system A549. The experiment can be described thus: Cytotoxicity against human A549 cells assessed as reduction in cell viability after 72 hrs by MTS assay. The conditions noted are these: A549, 72 h. It counts as functional, cell-based. The gist of the method: (§3)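 MTS (CellTiter 96 AQueous One) proliferation read after 72 h of exposure across a concentration range. IC50 is the concentration giving 50% proliferation inhibition. Triplicate determinations in three independent experiments, mean ± SD.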

Experiment [6] deals with HeLa. The experiment can be described thus: Cytotoxicity against human HeLa cells assessed as reduction in cell viability after 72 hrs by MTS assay. It counts as functional, cell-based. The gist of the method: as §3
For experiment [7], the system named is HT-29. The experiment can be described thus: Cytotoxicity against human HT-29 cells assessed as reduction in cell viability after 72 hrs by MTS assay. In kind it is functional, cell-based. The conditions noted are these: HT-29, 72 h. The gist of the method: as §3
For experiment [8], the system named is MDA-MB-231. The experiment can be described thus: Cytotoxicity against human MDA-MB-231 cells assessed as reduction in cell viability after 72 hrs by MTS assay. It counts as functional, cell-based. The following applies: MDA-MB-231, 72 h. The gist of the method:
as §3

Experiment [9] concerns MCF-10A. The experiment can be described thus: Cytotoxicity against human MCF10A cells assessed as reduction in cell viability after 72 hrs by MTS assay. It counts as cell-based. The gist of the method: as §3

In ChEMBL document CHEMBL4325909, “Synthesis and evaluation of chalcone analogues containing a 4-oxoquinazolin-2-yl group as potential anti-tumor agents” (Eur J Med Chem, 2019) one finds IC50 and Activity data, which are given here for 2 compounds.

On to `COc1ccc(C(=O)/C=C/c2nc3ccccc3c(=O)[nH]2)c(OC)c1`, for which the IC50 (as a rule, the point on the concentration scale where inhibition reaches its midpoint) in experiment [1] was 4.08 µM; in experiment [2], 4.49 µM; in [5], 15.5 µM; in experiment [6], 12.7 µM; in [7] it was 8.77 µM; in [8], 14.3 µM. In addition, the IC50 in experiment [9] turned out to be 9.14 µM. The Activity entry in experiment [3] and in experiment [4] was “>=50%” in each case.

As for `O=C(/C=C/c1nc2ccccc2c(=O)[nH]1)c1ccc(Br)cc1`, the IC50 is 4.74 µM in experiment [1]; 3.75 µM in experiment [2]; 19.5 µM in experiment [5]; 16.1 µM in [6]; above 20 µM in [7]; 18.3 µM in experiment [8]. Also, the IC50 in experiment [9] stood at 11.3 µM. For the same compound, the Activity result in [3] and in experiment [4] was “>=50%” throughout.
